Results taken from ChEMBL document CHEMBL3739387, “Discovery and SAR of Novel and Selective Inhibitors of Urokinase Plasminogen Activator (uPA) with an Imidazo[1,2-a]pyridine Scaffold” (J Med Chem, 2015).
Active and inactive are the calls of the source. The calls are words filed in the database; no cut-off is given here.

Experiments:
[1] = target: T1, Urokinase-type plasminogen activator (Homo sapiens, UniProt P00749); assay: Inhibition of human uPA using pyro-Glu-Gly-Arg-pNA as substrate assessed as para-nitroaniline release from substrate measured for 5 mins by spectrophotometric assay
[2] = target: T2, Prothrombin (Homo sapiens, UniProt P00734); assay: Inhibition of human plasma thrombin using pyroGlu-Pro-Arg-pNA-HCl as substrate measured for 5 mins by spectrophotometric assay; assay type: cell-free
Outline: (§1)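 Thrombin from human plasma with pyroGlu-Pro-Arg-pNA (CS-21(66), Km 400 μM) at 415 μM in assay. 50 mM HEPES pH 8.2. pNA release at 405 nm over 5 min at 37 °C, in duplicate.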

[3] = target: T3, Tissue-type plasminogen activator (Homo sapiens, UniProt P00750); assay: Inhibition of recombinant human tPA using H-D-Ile-Pro-L-Arg-pNA-2HCl as substrate measured for 5 mins by spectrophotometric assay
Target sequence in this assay (P00750 whole entry): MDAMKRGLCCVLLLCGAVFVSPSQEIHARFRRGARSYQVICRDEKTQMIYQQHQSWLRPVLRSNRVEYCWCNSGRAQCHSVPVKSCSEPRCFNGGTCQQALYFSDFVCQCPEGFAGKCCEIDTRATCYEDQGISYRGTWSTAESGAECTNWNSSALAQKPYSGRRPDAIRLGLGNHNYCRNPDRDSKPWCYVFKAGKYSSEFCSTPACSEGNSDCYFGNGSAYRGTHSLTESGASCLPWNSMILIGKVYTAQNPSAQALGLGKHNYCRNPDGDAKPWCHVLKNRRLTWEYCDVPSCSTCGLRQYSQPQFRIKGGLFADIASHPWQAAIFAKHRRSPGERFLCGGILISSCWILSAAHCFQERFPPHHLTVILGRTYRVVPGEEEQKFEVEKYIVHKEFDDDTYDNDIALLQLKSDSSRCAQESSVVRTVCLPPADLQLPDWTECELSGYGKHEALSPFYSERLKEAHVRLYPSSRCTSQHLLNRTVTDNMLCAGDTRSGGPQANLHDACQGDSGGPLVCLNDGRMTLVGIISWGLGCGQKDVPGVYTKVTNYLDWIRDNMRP

[4] = target: T4, Coagulation factor X (Homo sapiens, UniProt P00742); assay: Inhibition of purified human factor 10a using Suc-Ile-Glu(gammaPip)-GlyArg-pNa-HCl as substrate measured for 5 mins by spectrophotometric assay
Outline: (§2)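 Purified human factor Xa, substrate Suc-Ile-Glu(γPip)-Gly-Arg-pNA (CS-11(32)) at 411 μM in assay. HEPES pH 8.2. Read at 405 nm for 5 min at 37 °C, duplicate wells.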

[5] = target: T5, Plasminogen (Homo sapiens, UniProt P00747); assay: Inhibition of human plasma plasmin using pyroGlu-Pro-Arg-pNA-HCl as substrate measured for 5 mins by spectrophotometric assay; assay type: cell-free
Outline: (§3)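 Plasmin purified from human plasma. Substrate pyroGlu-Pro-Arg-pNA (CS-21(66), Km 400 μM) at 400 μM in assay. HEPES pH 7.0, 37 °C, absorbance at 405 nm followed for 5 min, duplicates.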

[6] = target: T6, Plasma kallikrein (Homo sapiens, UniProt P03952); assay: Inhibition of human plasma kallikrein using D-Pro-Phe-Arg-pNA-2HCl as substrate measured for 5 mins by spectrophotometric assay; assay type: cell-free
Outline: (§4)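 Human plasma kallikrein, chromogenic substrate CS-31(02) (Km 269 μM) at 269 μM in assay. 50 mM HEPES at pH 7.4. Absorbance at 405 nm over 5 min at 37 °C, duplicates.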

[7] = Inhibition of bovine pancreatic trypsin using Nalpha-benzoyl-D,L-Arg-pNA-HCl as substrate measured for 5 mins by spectrophotometric assay; design: species or system Bos taurus
[8] = target: T7, Coagulation factor VII (Homo sapiens) (UniProt P08709); assay: Inhibition of purified human factor 7a using MeSO2-Cha-Abu-Arg-pNA as substrate at 100 uM measured for 5 mins by spectrophotometric assay
T7 sequence (whole entry): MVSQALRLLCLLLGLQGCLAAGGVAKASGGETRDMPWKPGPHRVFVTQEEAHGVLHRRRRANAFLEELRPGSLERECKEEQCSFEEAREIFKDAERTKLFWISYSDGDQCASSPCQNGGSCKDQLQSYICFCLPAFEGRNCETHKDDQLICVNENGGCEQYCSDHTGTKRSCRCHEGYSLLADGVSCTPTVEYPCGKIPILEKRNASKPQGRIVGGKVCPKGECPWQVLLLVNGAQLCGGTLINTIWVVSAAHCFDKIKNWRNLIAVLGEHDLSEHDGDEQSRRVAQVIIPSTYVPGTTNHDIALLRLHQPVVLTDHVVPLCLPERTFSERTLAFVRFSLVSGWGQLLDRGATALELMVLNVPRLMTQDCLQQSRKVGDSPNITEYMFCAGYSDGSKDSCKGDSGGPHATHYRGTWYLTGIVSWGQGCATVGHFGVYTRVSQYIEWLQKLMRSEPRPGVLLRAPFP
Outline: (§5)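 Purified human plasma FVIIa with tissue factor (Innovin) present. MeSO2-Cha-Abu-Arg-pNA at 800 μM in assay. Buffer 50 mM HEPES pH 7.5, 100 mM NaCl, 5 mM CaCl2, 0.1% BSA.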

[9] = target: T2, Prothrombin; assay: Inhibition of human plasma thrombin using pyroGlu-Pro-Arg-pNA-HCl as substrate at 100 uM measured for 5 mins by spectrophotometric assay; assay type: cell-free; outline: as §1
[10] = target: T3, Tissue-type plasminogen activator; assay: Inhibition of recombinant human tPA using H-D-Ile-Pro-L-Arg-pNA-2HCl as substrate at 100 uM measured for 5 mins by spectrophotometric assay
Target sequence in this assay (P00750 36-562 limits assumed): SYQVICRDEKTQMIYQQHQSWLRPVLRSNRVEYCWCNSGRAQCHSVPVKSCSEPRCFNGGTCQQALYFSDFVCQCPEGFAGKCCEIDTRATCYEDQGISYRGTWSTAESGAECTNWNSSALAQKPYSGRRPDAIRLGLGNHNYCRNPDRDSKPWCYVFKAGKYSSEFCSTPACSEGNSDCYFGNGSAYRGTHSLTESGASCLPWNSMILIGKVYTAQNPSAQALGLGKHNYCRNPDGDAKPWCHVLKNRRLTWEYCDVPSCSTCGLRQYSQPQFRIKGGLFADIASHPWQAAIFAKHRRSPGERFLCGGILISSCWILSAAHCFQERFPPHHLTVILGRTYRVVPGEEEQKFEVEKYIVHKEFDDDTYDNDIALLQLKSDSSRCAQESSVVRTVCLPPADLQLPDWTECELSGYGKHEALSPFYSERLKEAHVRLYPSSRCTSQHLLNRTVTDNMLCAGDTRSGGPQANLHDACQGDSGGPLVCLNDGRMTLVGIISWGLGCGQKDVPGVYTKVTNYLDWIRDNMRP

[11] = target: T4, Coagulation factor X; assay: Inhibition of purified human factor 10a using Suc-Ile-Glu(yPip)-GlyArg-pNa-HCl as substrate at 100 uM measured for 5 mins by spectrophotometric assay; outline: as §2
[12] = target: T5, Plasminogen; assay: Inhibition of human plasma plasmin using pyroGlu-Pro-Arg-pNA-HCl as substrate at 100 uM measured for 5 mins by spectrophotometric assay; assay type: cell-free; outline: as §3
[13] = target: T6, Plasma kallikrein; assay: Inhibition of human plasma kallikrein using D-Pro-Phe-Arg-pNA-2HCl as substrate at 100 uM measured for 5 mins by spectrophotometric assay; assay type: cell-free; outline: as §4
[14] = organism: Bos taurus; assay: Inhibition of bovine pancreatic trypsin using Na-benzoyl-D,L-Arg-pNA-HCl as substrate at 100 uM measured for 5 mins by spectrophotometric assay
[15] = organism: Homo sapiens; assay: Selectivity index, ratio of IC50 for human plasma thrombin to IC50 for human uPA
[16] = organism: Homo sapiens; assay: Selectivity index, ratio of IC50 for recombinant human tPA to IC50 for human uPA
[17] = organism: Homo sapiens; assay: Selectivity index, ratio of IC50 for purified human factor 10a to IC50 for human uPA
[18] = organism: Homo sapiens; assay: Selectivity index, ratio of IC50 for human plasma plasmin to IC50 for human uPA
[19] = organism: Homo sapiens; assay: Selectivity index, ratio of IC50 for human plasma kallikrein to IC50 for human uPA
[20] = Selectivity index, ratio of IC50 for bovine pancreatic trypsin to IC50 for human uPA
[21] = organism: Homo sapiens; assay: Selectivity index, ratio of IC50 for purified human factor 7a to IC50 for human uPA
[22] = target: T8, Coagulation factor VII (Homo sapiens, UniProt P08709); assay: Inhibition of purified human factor 7a using MeSO2-Cha-Abu-Arg-pNA as substrate measured for 5 mins by spectrophotometric assay; outline: as §5
T8 sequence (P08709 whole entry): T7 sequence (whole entry)

[23] = target: T1, Urokinase-type plasminogen activator; assay: Reversible inhibition of human uPA using pyro-Glu-Gly-Arg-pNA as substrate assessed as para-nitroaniline release from substrate measured for 5 mins by spectrophotometry based enzyme kinetics assay
[24] = target: T1, Urokinase-type plasminogen activator; assay: Tight binding inhibition of human uPA using pyro-Glu-Gly-Arg-pNA as substrate assessed as para-nitroaniline release from substrate measured for 5 mins by spectrophotometry based enzyme kinetics assay
[25] = target: T1, Urokinase-type plasminogen activator; assay: Slow dissociating inhibition of human uPA using pyro-Glu-Gly-Arg-pNA as substrate assessed as para-nitroaniline release from substrate measured for 5 mins by spectrophotometry based enzyme kinetics assay

T5 sequence (P00747 97-580 limits assumed): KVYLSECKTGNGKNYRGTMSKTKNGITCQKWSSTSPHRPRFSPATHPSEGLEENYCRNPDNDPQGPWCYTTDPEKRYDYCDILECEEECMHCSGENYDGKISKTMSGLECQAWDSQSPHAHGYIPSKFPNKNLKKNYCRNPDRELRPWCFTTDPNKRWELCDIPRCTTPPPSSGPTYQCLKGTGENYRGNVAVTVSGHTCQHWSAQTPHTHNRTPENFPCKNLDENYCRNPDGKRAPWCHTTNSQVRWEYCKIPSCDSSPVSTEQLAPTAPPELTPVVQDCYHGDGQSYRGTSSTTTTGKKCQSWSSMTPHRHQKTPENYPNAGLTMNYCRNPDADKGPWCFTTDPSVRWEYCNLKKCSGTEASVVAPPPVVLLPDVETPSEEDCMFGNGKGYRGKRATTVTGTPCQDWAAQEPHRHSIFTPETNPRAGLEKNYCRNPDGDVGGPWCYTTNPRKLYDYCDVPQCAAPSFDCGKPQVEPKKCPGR
T5 sequence (P00747 581-810 limits assumed): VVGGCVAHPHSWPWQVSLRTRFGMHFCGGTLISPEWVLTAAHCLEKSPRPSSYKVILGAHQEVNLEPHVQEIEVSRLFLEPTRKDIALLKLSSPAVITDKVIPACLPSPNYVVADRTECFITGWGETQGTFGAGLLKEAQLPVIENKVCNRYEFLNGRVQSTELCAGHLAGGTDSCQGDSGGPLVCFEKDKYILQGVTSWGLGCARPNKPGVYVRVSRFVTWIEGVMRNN
T4 sequence (P00742 41-179 limits assumed): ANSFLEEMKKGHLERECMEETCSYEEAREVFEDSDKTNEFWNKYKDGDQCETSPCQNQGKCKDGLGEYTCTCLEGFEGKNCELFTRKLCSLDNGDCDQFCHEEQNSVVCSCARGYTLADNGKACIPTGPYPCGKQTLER
T4 sequence (P00742 235-488 limits assumed): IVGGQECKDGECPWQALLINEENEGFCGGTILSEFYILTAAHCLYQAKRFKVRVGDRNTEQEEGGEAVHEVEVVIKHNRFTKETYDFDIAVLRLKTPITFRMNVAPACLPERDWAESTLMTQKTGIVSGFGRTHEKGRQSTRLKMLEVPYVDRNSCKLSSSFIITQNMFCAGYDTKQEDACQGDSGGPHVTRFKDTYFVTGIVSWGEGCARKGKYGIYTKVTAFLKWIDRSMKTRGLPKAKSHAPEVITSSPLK
T6 sequence (P03952 20-390 limits assumed): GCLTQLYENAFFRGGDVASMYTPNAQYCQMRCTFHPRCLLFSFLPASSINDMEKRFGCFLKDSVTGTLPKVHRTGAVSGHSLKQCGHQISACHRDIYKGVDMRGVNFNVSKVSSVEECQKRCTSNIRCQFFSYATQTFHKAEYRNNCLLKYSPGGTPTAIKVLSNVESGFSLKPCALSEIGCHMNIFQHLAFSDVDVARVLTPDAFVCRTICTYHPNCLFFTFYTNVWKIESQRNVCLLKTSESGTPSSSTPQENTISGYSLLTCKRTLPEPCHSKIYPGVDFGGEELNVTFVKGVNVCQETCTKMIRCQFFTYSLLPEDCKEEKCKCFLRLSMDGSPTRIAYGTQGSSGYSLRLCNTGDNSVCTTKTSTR
T6 sequence (P03952 391-638 limits assumed): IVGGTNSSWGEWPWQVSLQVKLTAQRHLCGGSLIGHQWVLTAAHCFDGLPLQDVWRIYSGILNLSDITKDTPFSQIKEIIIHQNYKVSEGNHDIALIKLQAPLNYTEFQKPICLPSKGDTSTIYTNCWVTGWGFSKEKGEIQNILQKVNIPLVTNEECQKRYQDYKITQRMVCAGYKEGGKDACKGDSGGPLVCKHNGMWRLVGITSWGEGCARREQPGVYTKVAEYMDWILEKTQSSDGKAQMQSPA

- IC50 [1]: 0.097 µM
- IC50 [2]: > 100 µM
- IC50 [3]: > 100 µM
- IC50 [4]: > 100 µM
- IC50 [5]: > 100 µM
- IC50 [6]: > 100 µM
- IC50 [7]: > 100 µM
- inhibition [8]: 1.4%
- inhibition [9]: 19.2%
- inhibition [10]: 8%
- inhibition [11]: 41.8%
- inhibition [12]: 13.6%
- inhibition [13]: 2.8%
- inhibition [14]: 42.7%
- Ratio IC50 [15]: > 1000
- Ratio IC50 [16]: > 1000
- Ratio IC50 [17]: > 1000
- Ratio IC50 [18]: > 1000
- Ratio IC50 [19]: > 1000
- Ratio IC50 [20]: > 1000
- Ratio IC50 [21]: > 1000
- IC50 [22]: > 100 µM
- inhibition [23]: Active
- inhibition [24]: Active
- inhibition [25]: Active
SMILES: CCCCNC(=O)c1ccn2c(NCc3ccc(NC(=N)N)cc3)cnc2c1
